# An excerpt weighted towards active compounds, which were near 2.4% of everything screened.
# A3A deaminase = inhibitors of human APOBEC3A DNA deaminase; P31941; recombinant A3A, FAM/TAMRA ssDNA deamination fluorescence; inhibition, % at 20 µM; 330,000 compounds, 0.41% hits;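 active = at least 40% inhibition at 20 µM here, with at most 30% in a related deaminase screen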;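 also: plate controls were A3A with DMSO for no effect and wells lacking A3A enzyme for full effect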
# Target sequence (P31941 whole entry, looked up): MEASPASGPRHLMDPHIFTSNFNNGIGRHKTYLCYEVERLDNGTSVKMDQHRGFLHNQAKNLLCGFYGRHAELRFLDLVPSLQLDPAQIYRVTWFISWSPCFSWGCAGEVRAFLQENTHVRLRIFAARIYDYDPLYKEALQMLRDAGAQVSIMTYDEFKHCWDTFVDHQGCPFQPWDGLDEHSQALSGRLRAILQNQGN
# PfGluPho inh = PfG6PD (Plasmodium falciparum) enzyme inhibition; PfGluPho enzyme, NADPH resazurin-diaphorase fluorescence; inhibition, % at 20 µM; 350,000 compounds, 0.78% hits; AID 504690;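 active = inhibition reaching at least a set limit at 20 µM in the primary screen, cut at about 59% in these data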;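 also: 0% = DMSO wells with substrate and 100% = DMSO wells lacking glucose-6-phosphate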
# HKDC1 inh = blocks human hexokinase HKDC1 activity; Q2TB90; AID 493160; 340,000 compounds, 0.16% hits; inhibition, % at 20 µM; recombinant HKDC1, G6PDH/diaphorase resazurin coupled fluorescence;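 active = inhibition above about 35% when tested at 20 µM, limit read from the data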;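 also: plate controls were DMSO wells with enzyme for no effect and DMSO wells lacking enzyme for full effect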
#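 test system = in-house recombinant HK5 (HKDC1) enzyme | amount = HKDC1 at 5 µg/mL | control set = DMSO-enzyme wells negative, buffer-substituted wells positive | compound = one dose of 20 µM, 1% DMSO | schedule = reaction time 90 min, room temperature, protected from light | technique = resorufin fluorescence at 613 nm | reagent = glucose with 1 mM ATP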
# UBC9 SUMO inh = inhibitors of human SUMOylation (UBC9); P63279; HTRF SUMOylation assay, SAE1/SAE2 + UBC9, in vitro; inhibition, % at 35 µM; 290,000 compounds, 0.36% hits; AID 2006; in the data active = inhibition above about 50%, passing the limit was not always enough
# A3G deaminase = blocks human APOBEC3G single-stranded DNA deamination | inhibition, % at 20 µM | 330,000 compounds, 0.28% hits | recombinant A3G, ssDNA deamination FAM/TAMRA fluorescence | Q9HC16;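 active = inhibition of at least 40% at 20 µM, with no more than 30% in the related APOBEC3A deaminase screen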;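 also: plate controls were DMSO wells with A3G for no effect and wells lacking A3G enzyme for full effect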
# Target sequence (Q9HC16 whole entry, looked up): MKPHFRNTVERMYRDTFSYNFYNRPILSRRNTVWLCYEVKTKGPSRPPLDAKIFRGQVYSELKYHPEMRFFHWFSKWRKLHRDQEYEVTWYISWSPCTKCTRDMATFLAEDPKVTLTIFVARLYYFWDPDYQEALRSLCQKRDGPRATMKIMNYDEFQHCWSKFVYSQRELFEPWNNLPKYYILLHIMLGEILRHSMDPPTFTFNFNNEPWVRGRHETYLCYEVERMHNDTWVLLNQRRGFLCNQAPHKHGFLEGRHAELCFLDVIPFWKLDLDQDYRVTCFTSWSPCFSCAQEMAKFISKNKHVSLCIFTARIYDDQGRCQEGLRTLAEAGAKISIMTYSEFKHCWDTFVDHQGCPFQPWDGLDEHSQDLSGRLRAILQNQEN
# PfM18AAP inh-1 = PfM18AAP enzyme inhibition | recombinant PfM18AAP, H-Glu-NHMec fluorogenic cleavage | inhibition, % at 7.35 µM | 290,000 compounds, 1.2% hits;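 active = inhibition above the campaign mean inhibition over all tested compounds plus 3 SD, cut at about 28% in these data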;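 also: 0% = plate median of test compound wells and 100% = 2 mM ZnCl2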
# PfM18AAP inh-2 = PfM18AAP inhibition, confirmation. shares compounds with PfM18AAP inh-1. recombinant PfM18AAP, H-Glu-NHMec fluorogenic cleavage. inhibition, % at 7.35 µM. 2,400 compounds, 28% hits. AID 2170;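 active = mean inhibition over replicate wells above the hit cutoff set for the earlier primary screen, cut at about 29% in these data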;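 also: 0% = median of test compound wells and 100% = 2 mM ZnCl2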
# CTSL1 counter = Cathepsin L (human) inhibition, confirmation. AID 2178. purified cathepsin L1, Z-Leu-Arg-MCA fluorescence. shares compounds with PfM18AAP inh-1. inhibition, % at 5.96 µM. 2,400 tested, under 10 active;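 active = average inhibition across replicates above the hit cutoff set in the earlier primary screen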;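 also: 0% = median of test compound wells and 100% = Z-Phe-Ala-diazomethylketone 1 µM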
# Active calls of the source: *; x = not tested or not shown.
SMILES,A3A deaminase,PfGluPho inh,HKDC1 inh,UBC9 SUMO inh,A3G deaminase,PfM18AAP inh-1,PfM18AAP inh-2,CTSL1 counter
Cc1ccc2c(c1)C(c1ccccc1)NCC(=O)N2 (stereo not drawn),-0.7,6.0,-5.0,24.0,24.7,-15.4,x,x
O=C1CN=C(c2cccs2)c2c(sc3c2CCCC3)N1,x,-12.6,4.3,1.5,x,-0.9,x,x
CCCN1CC[C@@H]2c3cc(O)ccc3CC[C@@H]21,1.5,-13.7,5.5,x,1.0,x,x,x
O=C1NC(=O)C(=Cc2ccc(N3CCN(C(=O)c4ccccc4)CC3)c([N+](=O)[O-])c2)C(=O)N1,0.3,9.8,-3.5,21.5,-3.8,11.4,x,x
COc1ccc(Cc2c(O)[nH]c(=O)[nH]c2=O)c(OC)c1,-2.3,7.6,-0.8,6.9,-6.4,3.3,x,x
CCCCn1c(NC(=O)c2ccco2)c(C(=O)OCC)c2nc3ccccc3nc21,-2.4,13.2,14.3,102.6,4.6,7.8,x,x
O=c1[nH]c(=O)n(-c2ccccc2)c(O)c1/C=C1/C(c2ccccc2)=Nc2ccccc21,-1.9,-11.0,19.5,20.7,-0.2,7.6,x,x
COc1ccc(-n2c(O)c(/C=C/C=Nc3ccccc3)c(=O)[nH]c2=O)cc1,-8.1,-7.3,3.8,-7.6,-18.9,-7.7,x,x
S=P(Nn1cnnc1)(c1ccccc1)c1ccccc1,4.6,-6.2,-6.2,-2.7,-7.7,44.0*,48.7*,-2.7
Nc1c(C(=O)NCc2ccco2)c2nc3ccccc3nc2n1Cc1ccccc1,-2.0,35.1,7.3,100.9*,-5.1,15.2,x,x
Oc1ccc(/C=N/NP(=S)(c2ccccc2)c2ccccc2)cc1O,0.2,-13.6,-2.4,-4.3,0.3,38.0*,0.9,0.3
NC(=S)c1cn(C2OC(CO)C(O)C2O)c2ncnc(N)c12 (stereo not drawn),x,15.9,-3.0,12.8,x,39.7*,x,x
CCn1c(=N)n(Cc2ccccc2F)c2ccccc21,-0.8,-13.5,-5.7,-10.3,-4.4,-3.8,x,x
Cc1ccc(-n2nc(C)c3c2NC(=O)CSC3c2ccc3c(c2)OCO3)cc1 (stereo not drawn),-0.1,4.5,-22.0,4.8,-4.1,35.1*,-17.9,3.4
CCCCn1c(NS(=O)(=O)c2ccc(C)cc2)c(C(=O)OCC)c2nc3ccccc3nc21,-0.2,11.7,11.8,99.0*,-5.0,13.6,x,x
O=C1NC(=O)N(c2ccc3c(c2)OCO3)C(=O)/C1=C\c1ccsc1,-1.7,28.7,-0.2,16.3,-5.9,33.4*,-58.6,0.6
COC(=O)c1nc(-c2ccc3c(n2)C(=O)C(N)=C(OC)C3=O)c(N)c(-c2ccc(OC)c(OC)c2O)c1C,2.9,52.9,21.9,49.2,-0.5,31.8*,x,x
COc1ccc(C2SCC(=O)Nc3c2c(C)nn3-c2ccccc2)cc1 (stereo not drawn),-8.8,-14.5,1.3,8.7,6.1,-12.2,x,x
O=C1/C(=C\c2cc3c(cc2Br)OCO3)N2CCC1CC2,-3.3,3.4,5.1,4.6,-6.9,36.6*,-40.5,7.4
COc1cc(/C=C/[N+](=O)[O-])ccc1O,5.7,40.7,15.2,0.6,0.4,29.1*,x,x
O=C(c1cccn2c(=O)c3ccc(Cl)cc3nc12)N1CCC2(CC1)OCCO2,6.1,-22.9,-3.3,57.5*,2.2,-1.0,x,x
Cc1cnc[nH]1,-1.7,-14.7,-3.6,x,-8.6,x,x,x
O=C(O)c1cc[c]([Hg][Cl])cc1,96.9,121.8*,3.9,x,91.6,x,x,x
O=C1NC(=O)N(Cc2ccco2)C(=O)/C1=C/c1ccc(-c2cccc([N+](=O)[O-])c2)o1,65.6,90.1*,36.9*,x,53.9,33.9*,-101.1,-6.0
O=c1[nH]c(=O)n(-c2cccc(F)c2)c(O)c1/C=C1\C=Nc2ccccc21,-5.1,21.4,2.5,14.3,-13.9,33.9*,44.7*,-0.9
SMILES,A3A deaminase,PfGluPho inh,HKDC1 inh,UBC9 SUMO inh,A3G deaminase,PfM18AAP inh-1,PfM18AAP inh-2,CTSL1 counter
COc1cc(/C=C(/C)[N+](=O)[O-])ccc1OCc1ccccc1Cl,1.6,51.8,28.9,1.9,-3.5,30.0*,x,x
COc1ccc(-n2c(O)c(/C(C)=N/N3CCCCCC3)c(=O)[nH]c2=O)cc1,0.7,0.7,-2.1,5.6,0.7,-3.1,x,x
C=CCn1c(O)c(C(CC)=Nc2ccc(NC(C)=O)cc2)c(=O)[nH]c1=O,-4.5,-8.6,-1.3,-1.4,-7.5,13.0,x,x
Nc1ncnc2c1ccn2[C@@H]1O[C@H](CO)[C@@H](O)[C@H]1O,-1.8,-1.9,-7.0,x,-5.5,x,x,x
CC(C(=O)c1ccc(Cl)cc1Cl)n1cncn1 (stereo not drawn),-7.5,12.8,6.6,13.3,-7.3,64.9*,53.9*,-1.7
Cc1cc(OC(=O)N(C)C)nc(SCc2c(Cl)cccc2Cl)n1,-4.9,2.6,-2.9,-13.4,-8.6,-1.0,x,x
O=C1N[C@@H](Cc2ccccc2)C(=O)N2[C@H]1C[C@H]1c3ccccc3N(OOSc3ccccc3)[C@H]12,-2.9,23.3,4.8,x,-4.7,x,x,x
N/C(=N\N=C\c1ccc(O)cc1O)N[N+](=O)[O-],-4.3,-12.2,-2.8,3.4,-11.5,43.6*,64.7*,3.7
Oc1ccc(/C=N/NP(=S)(c2ccccc2)c2ccccc2)c(O)c1O,6.3,7.5,30.4,14.2,-3.2,33.2*,-23.9,3.7
CCOc1ccc(N2C(=O)NC(=O)/C(=C\c3cc(OC)c(OC)cc3[N+](=O)[O-])C2=O)cc1,0.9,10.9,-4.3,15.9,-10.2,12.8,x,x
Cc1ccc(-n2c(C)nc3cc(Cl)ccc3c2=O)nc1,-1.2,-13.4,-1.0,14.8,-7.7,-3.2,x,x
COc1ccc(CN2C(=O)NC(=O)/C(=C\c3cc(OC)c(OC)c(OC)c3)C2=O)cc1,0.0,-2.1,-7.7,7.7,-3.9,0.0,x,x
COc1ccc(CN2C(=O)NC(=O)/C(=C/c3ccc([N+](=O)[O-])s3)C2=O)cc1,15.7,67.4*,13.2,45.8,36.3,-8.4,x,x
O=C1NC(=S)NC(=O)C1=Cc1cccn1-c1ccc(O)cc1,x,25.1,25.3,x,x,33.9*,57.2*,-2.2
Nc1c(C(=O)NCc2ccco2)c2nc3ccccc3nc2n1CCN1CCOCC1,1.9,13.9,11.4,34.0,-0.4,24.2,x,x
O=C(O)c1ccc(-n2c(O)c(/C=C3\C=Nc4ccccc43)c(=O)[nH]c2=O)cc1,-2.0,13.4,3.2,-3.0,-11.2,47.5*,53.2*,-0.5
N#Cc1cc2c(nc1SCC(=O)Nc1ccc(Cl)cc1)C1CCN2CC1,-2.9,10.0,-2.8,12.1,-5.6,7.1,x,x
Oc1cc2c(cc1O)[C@H]1c3ccccc3CN[C@@H]1CC2,x,x,x,-1.3,x,89.5*,x,x
CCOC(=O)c1nsnc1NCCCl,3.1,-14.3,12.6,-0.6,-8.4,-2.9,x,x

# Source: PubChem (several laboratories)
